Laboratory results published in ChEMBL document CHEMBL1137430, “Incorporation of an intramolecular hydrogen-bonding motif in the side chain of 4-aminoquinolines enhances activity against drug-resistant P. falciparum” (J Med Chem, 2006).
pIC50: −log10 of the molar value.

How the values were obtained:
Plasmodium falciparum [1] = assay: Antimalarial activity against multidrug-resistant Plasmodium falciparum W2; format: functional, organism-based
How it was run: (§1)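 P. falciparum blood-stage cultures at 37 °C under 5% CO2, 5% O2. Samples taken 72 h after drug addition, fixed in 2% paraformaldehyde about 1 h, then stained with 50 nM YOYO-1 in PBS for 24 h in the dark at 4 °C. Percent parasitized RBCs read by flow cytometry against no-drug cultures. Doses 0.1–200 nM in triplicate. IC50 from a variable-slope sigmoidal fit.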

Plasmodium falciparum [2] = assay: Antimalarial activity against chloroquine-sensitive Plasmodium falciparum 3D7; format: functional, organism-based; how it was run: as §1

Compound | pIC50 (Plasmodium falciparum [1]) | pIC50 (Plasmodium falciparum [2])
CCCN(CCCCNc1ccnc2cc(Cl)ccc12)Cc1cccc(OC)c1O | 8.37 | 9.00
CCCN(CCCNc1ccnc2cc(Cl)ccc12)Cc1cccc(F)c1O | 8.59 | 9.01
CCCN(CCCNc1ccnc2cc(Cl)ccc12)Cc1ccco1 | 7.48 | 7.91
CCCN(CCCCNc1ccnc2cc(Cl)ccc12)Cc1cccs1 | 7.66 | 8.14
CCCN(CCCNc1ccnc2cc(Cl)ccc12)Cc1cc(O)ccc1O | 7.65 | 8.54
CCCN(CCCCNc1ccnc2cc(Cl)ccc12)Cc1ccc(Cl)o1 | 8.22 | 8.37
CCCN(CCCNc1ccnc2cc(Cl)ccc12)Cc1cc(F)ccc1OC |  | 8.28
CCCN(CCCCNc1ccnc2cc(Cl)ccc12)Cc1cccc(F)c1O | 8.34 | 8.85
CCCN(CCCNc1ccnc2cc(C)ccc12)Cc1cc([N+](=O)[O-])ccc1O | 6.90 | 7.41
CCCN(CCCCNc1ccnc2cc(Cl)ccc12)Cc1cccc2c1OCO2 | 7.64 | 8.38
CCCN(CCCCNc1ccnc2cc(Cl)ccc12)Cc1cc(OC(F)(F)F)ccc1O | 8.23 | 8.62
CCCN(CCCCNc1ccnc2cc(Cl)ccc12)Cc1cc(OC)ccc1O | 7.56 | 8.17
CCCN(CCCNc1ccnc2cc(Cl)ccc12)Cc1cccs1 | 6.85 | 7.49
CCCN(CCCCNc1ccnc2cc(Cl)ccc12)Cc1cc(F)ccc1OC | 8.31 | 8.72
CCCN(CCCCNc1ccnc2cc(Cl)ccc12)Cc1ccc(C)o1 | 7.52 | 8.13
CCCN(CCCCNc1ccnc2cc(Cl)ccc12)Cc1c(F)cccc1OC | 7.95 | 8.00
CCCN(CCCCNc1ccnc2cc(Cl)ccc12)Cc1ccccc1O | 7.70 | 8.15
CCCN(CCCCNc1ccnc2cc(Cl)ccc12)Cc1cc(O)ccc1O | 8.05 | 8.66
CCCN(CCCCNc1ccnc2cc(Cl)ccc12)Cc1ccco1 | 8.40 | 8.51
CCCN(CCCNc1ccnc2cc(Cl)ccc12)Cc1ccccc1O | 8.74 | 9.19
